Assay results as given in the EternaBench riboswitch data.

System: MS2 coat protein
Test: apparent Kd, MS2 coat protein; higher = weaker binding; RNA-MaP array; FMN 200 µM where present
Method in brief: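 The titrant was SNAP-549-labelled MS2 coat protein, run from 0.7 or 1.5 nM in doubling steps to 3 µM. It was applied to designs transcribed by stalled E. coli RNA polymerase on Illumina sequencing-chip clusters, without ligand first and then with constant ligand, in 100 mM Tris-HCl pH 7.5, 80 mM KCl, 4 mM MgCl2, BSA, DTT, yeast tRNA and Tween-20. The apparent Kd is the median of filtered per-cluster binding-curve fits, with green signal normalised to red-channel RNA signal and control-cluster median Fmax.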

[1] = designed as: OFF switch for flavin mononucleotide, no ligand
[2] = ligand present: flavin mononucleotide, designed as: OFF switch for flavin mononucleotide
[3] = designed as: ON switch for flavin mononucleotide, no ligand
[4] = ligand present: flavin mononucleotide, designed as: ON switch for flavin mononucleotide

CUGAAUCUAGGAUAUUGUACUGCUGACAUGAGGAUCACCCAUGUAUGUUAACUCGGCCGUCGAGAAGGAGAACAUA
apparent Kd [1]: 36.1 nM | apparent Kd [2]: 27.6 nM

GAUGAUCGGUGAGGAUAUUUUAUAACGUUUUUGAAAGAAGGCACUGACAUGAGGAUCACCCAUGUGAGUCCUCAUCUUGAAAUA
apparent Kd [1]: 18 nM | apparent Kd [2]: 35.6 nM

UUGGACGUCGCAGGAUAUGUAGGAUAUUCCUACAUGAGGAUCACCCAUGUUGACAUGGAAGAAGGACAGAAGGACGAUGUCCAU
apparent Kd [3]: 693 nM | apparent Kd [4]: 9.15 nM

AUUAUUUAAGUCAGGAUAUCGUAUUUAUUUAAAUACGAGAAGGGACAUGAGGAUCACCCAUGUAAUAAAUUUUA
apparent Kd [1]: 14.2 nM | apparent Kd [2]: 20.4 nM

GUUUUCGCAUGAGGAUAUGCUCGCAUUUCAAGAGCAGAAGGUAUGUCUAUAGACAUGAGGAUCACCCAUGUAUUUAUCAUUGAA
apparent Kd [3]: 273 nM | apparent Kd [4]: 118 nM

CAUGUCCUCACAGGAUAUGCUGGACUUUGUCCAGCAGAAGGGUGAUAACAUGAGGAUCACCCAUGUGGACAUGAUAUAUUUAAU
apparent Kd [3]: 111 nM | apparent Kd [4]: 568 nM

AGCUAGCUAGGAUAUGCGUAAAUGUCGAAAGACGUAUUGGGACAUGAGGAUCACCCAUGUAGAAGGAGCUAGCA
apparent Kd [1]: 29.1 nM | apparent Kd [2]: 54.5 nM

CAGCGUACCAGAGGAUAUGAUUGUGGGUAAAGAGCGCUUAGGUGGCUACAUGAGGAUCACCCAUGUCAGAAGGCUGGAGUUCAA
apparent Kd [1]: 279 nM | apparent Kd [2]: 129 nM

AAAUACCGGUGAGGAUAUUUUUAAUAGAGCUUUAUGAUAUACAUGAGGAUCACCCAUGUUACGUUAAAGAAGGCAUCGGAUAAA
apparent Kd [1]: 18.4 nM | apparent Kd [2]: 16.6 nM

GCUGCAUAGGCAGGAUAUGCAACAAUUCGAAUAAAAUAUAACGAAUUGACAUGAGGAUCACCCAUGUAGAAGGGCCUGUGCAGU
apparent Kd [1]: 18.6 nM | apparent Kd [2]: 20 nM

AUGCUCAUAGGAUAUAGAUUGAUUCACAUGAGGAUCACCCAUGUAAACUCUACUUUUUAACUAGAAGGAUGUUUUU
apparent Kd [1]: 24.7 nM | apparent Kd [2]: 23.5 nM

CGCUACGUUUCGUAGCAGCUAGGUGAGGAUAUUCAAUUUUUCACAUGAGGAUCACCCAUGUAUGUGAAGAAGGCGCCUAGAAAC
apparent Kd [3]: 10.8 nM | apparent Kd [4]: 4.81 nM

UGUCGGAGCAGAGGAUAUACAUGAGGAUCACCCAUGUAAUAAAGUGAAGCCUGGAAACAGGCAAUGUAGAAGGCUGCUCCGAUA
apparent Kd [1]: 12 nM | apparent Kd [2]: 88.6 nM

CAGUGCAAUGUAGGAUAUGCUCAGGAUAACUGAGCAGAAGGACAUGAGGAUCACCCAUGUACUAUGAAAGAUAAUAAAGCACUG
apparent Kd [1]: 14.1 nM | apparent Kd [2]: 18.3 nM

CGCAAGUAUACAUGAGGAUCACCCAUGUCAGAAAGGGUAAUCAGAAGGUACUAUUAGAGAAAGAGUAAGGAUAUGAAAUUUGCG
apparent Kd [3]: 747 nM | apparent Kd [4]: 125 nM

UGGUACUAGGGAGGAUAUGGGAAGAUACAUGAGGAUCACCCAUGUUUAAGAAUGCCAAGAGGCAACUAGAAGGCCCUAGUACCU
apparent Kd [3]: 384 nM | apparent Kd [4]: 17.8 nM

CCGGAUUAGGAGGAUAUAGGAGUCGAUAGACACCUAGAAGGCCUAACAUGAGGAUCACCCAUGUGUCCUACCGG
apparent Kd [1]: 21.9 nM | apparent Kd [2]: 90.8 nM

AGCUAGUGAGGAUAUACGAACAUGUCAAAAGACUGUAAGGGACAUGAGGAUCACCCAUGUAGAAGGCACUAGCA
apparent Kd [1]: 45.2 nM | apparent Kd [2]: 384 nM

ACGACUGUCAUAGGAUAUGGUUACAUGAGGAUCACCCAUGUCAAGGGUCUAACUAAGUAUAGCUACUAGAAGGAUGAUAGUCGA
apparent Kd [1]: 143 nM | apparent Kd [2]: 116 nM

UGGUAGUCAGGAUAUACGAACAUGUCGCCAGAUGUCAAGGUACAUGAGGAUCACCCAUGUAGAAGGGACUAGAA
apparent Kd [1]: 44.5 nM | apparent Kd [2]: 48.2 nM

CGCCUCAGUUCAGGAUAUGUAUGGGUCUAACGAACAGAAGGGAACAUGAGGAUCACCCAUGUAAAUAGGGCCAAAGGCUAGAUC
apparent Kd [1]: 41.7 nM | apparent Kd [2]: 175 nM

GCACUGGAUGUAGGAUAUCAGGACGAUAAGUCCUGAGAAGGACAUGAGGAUCACCCAUGUAAAACUCACCAGUGCUAUAAUAUA
apparent Kd [1]: 12.8 nM | apparent Kd [2]: 17.7 nM

AACCAACAUGAGGAUCACCCAUGUCAACCCAAGCGAGGAUAUCCGAGAAUAACAAUGGGAGGAGAAGGCGCGACCU
apparent Kd [3]: 73.4 nM | apparent Kd [4]: 55.6 nM

ACUAUACGAGGAUAUGCUGUCAGUACUCCGGAGUUAGUUUGACAUGAGGAUCACCCAUGUAGAAGGCGUUUACU
apparent Kd [1]: 40 nM | apparent Kd [2]: 30.3 nM

GCCAUCGCAUGAGGAUAUGCUCGGGUUUCCCGAGCAGAAGGCAUGUCAAAAGACAUGAGGAUCACCCAUGUAGUUAAGAUGGCA
apparent Kd [3]: 122 nM | apparent Kd [4]: 8.11 nM

GACAUGAGGAUCACCCAUGUCCCUCCAGAAGGCUGGCGCGCGAAACCUAUAUCGGUUCCGGGCACAGAGGAUAUGGGCGGUUGG
apparent Kd [3]: 199 nM | apparent Kd [4]: 27.2 nM

AACAAACGCCUAGGAUAUCAUACUCGAGCGGUCUGAGAAGGAGGCAAGCUUGGGUCCUCAGCACAUGAGGAUCACCCAUGUAAG
apparent Kd [1]: 303 nM | apparent Kd [2]: 57.2 nM
